This is an account of results in ChEMBL document CHEMBL4373663, “New N-phenyl-4,5-dibromopyrrolamides as DNA gyrase B inhibitors” (Medchemcomm, 2019).

In assay [1] the target is DNA gyrase (Escherichia coli) (UniProt P0AES6+P0AES4). The assay is described as follows: Inhibition of Escherichia coli DNA gyrase using relaxed pNO1 plasmid DNA as substrate assessed as enzyme residual activity at 10 uM incubated for 30 mins by fluorescence assay relative to control. Type of assay: protein-complex assay.
Assay [2] has as its target DNA gyrase (Escherichia coli, UniProt P0AES4+P0AES6). As to the kind of experiment: Inhibition of Escherichia coli DNA gyrase using relaxed pNO1 plasmid DNA as substrate incubated for 30 mins by fluorescence assay. The format is protein-complex assay.
In assay [3] the target is DNA gyrase (Staphylococcus aureus) (UniProt P0A0K8+P20831). The assay is described as follows: Inhibition of Staphylococcus aureus DNA gyrase using relaxed pNO1 plasmid DNA as substrate assessed as enzyme residual activity at 10 uM incubated for 30 mins by fluorescence assay relative to control. Type of assay: protein-complex assay.
The subject of assay [4] is Escherichia coli. The assay is described as follows: Inhibition of Escherichia coli DNA topoisomerase 4 using supercoiled pNO1 plasmid DNA as substrate assessed as enzyme residual activity at 10 uM incubated for 30 mins by fluorescence assay relative to control.
Assay [5] addresses Topoisomerase IV (Staphylococcus aureus) (UniProt P0C1U9+P0C1S7). As to the kind of experiment: Inhibition of Staphylococcus aureus DNA topoisomerase 4 using supercoiled pNO1 plasmid DNA as substrate assessed as enzyme residual activity at 10 uM incubated for 30 mins by fluorescence assay relative to control. The format is protein-complex assay.
Assay [6] has as its system Escherichia coli. The assay is described as follows: Antibacterial activity against Escherichia coli ATCC 25922 assessed as reduction in bacterial growth at 50 uM incubated for 24 hrs by broth microdilution assay relative to control. The format is functional. The gist of the method:
(§1)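 Clinical control strains kept on cation-adjusted Mueller Hinton agar slants. Before the assay, suspensions were grown in cation-adjusted Mueller Hinton broth at 37 °C for 16–20 h at 100 rpm. Broth microdilution in 96-well format followed CLSI guidelines. Each compound was tested at 50 μM, and the result was expressed as percentage inhibition of bacterial growth.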
In general terms: Dilution methods test growth across graded concentrations, often in twofold steps.

The test system of another assay is Enterococcus faecalis. The assay is described as follows: Antibacterial activity against Enterococcus faecalis ATCC 29212 assessed as reduction in bacterial growth at 50 uM incubated for 24 hrs by broth microdilution assay relative to control. Type of assay: functional. In a few lines:
as §1

For a further assay, the system named is Staphylococcus aureus. The assay is described as follows: Antibacterial activity against Staphylococcus aureus ATCC 25923 assessed as bacterial growth at 50 uM incubated for 24 hrs by broth microdilution assay. The format is functional, organism-based. In a few lines:
as §1

For another assay, the system named is Pseudomonas aeruginosa. The assay is described as follows: Antibacterial activity against Pseudomonas aeruginosa ATCC 27853 assessed as bacterial growth at 50 uM incubated for 24 hrs by broth microdilution assay. Type of assay: functional, organism-based. The gist of the method:
as §1

In assay [7] the target is DNA gyrase (Staphylococcus aureus, UniProt P0A0K8+P20831). As to the kind of experiment: Inhibition of Staphylococcus aureus DNA gyrase using relaxed pNO1 plasmid DNA as substrate incubated for 30 mins by fluorescence assay. The format is protein-complex assay.
Assay [8] is described as follows: Inhibition of Escherichia coli DNA topoisomerase 4 using supercoiled pNO1 plasmid DNA as substrate incubated for 30 mins by fluorescence assay.
Another assay concerns the target Topoisomerase IV (Staphylococcus aureus, UniProt P0C1S7+P0C1U9). As to the kind of experiment: Inhibition of Staphylococcus aureus DNA topoisomerase 4 using supercoiled pNO1 plasmid DNA as substrate incubated for 30 mins by fluorescence assay. The format is protein-complex assay.

Active and inactive are the calls of the source. The rule behind the calls is not given here.

Sequence of DNA gyrase (Staphylococcus aureus, UniProt P0A0K8+P20831) (P0A0K8 whole entry): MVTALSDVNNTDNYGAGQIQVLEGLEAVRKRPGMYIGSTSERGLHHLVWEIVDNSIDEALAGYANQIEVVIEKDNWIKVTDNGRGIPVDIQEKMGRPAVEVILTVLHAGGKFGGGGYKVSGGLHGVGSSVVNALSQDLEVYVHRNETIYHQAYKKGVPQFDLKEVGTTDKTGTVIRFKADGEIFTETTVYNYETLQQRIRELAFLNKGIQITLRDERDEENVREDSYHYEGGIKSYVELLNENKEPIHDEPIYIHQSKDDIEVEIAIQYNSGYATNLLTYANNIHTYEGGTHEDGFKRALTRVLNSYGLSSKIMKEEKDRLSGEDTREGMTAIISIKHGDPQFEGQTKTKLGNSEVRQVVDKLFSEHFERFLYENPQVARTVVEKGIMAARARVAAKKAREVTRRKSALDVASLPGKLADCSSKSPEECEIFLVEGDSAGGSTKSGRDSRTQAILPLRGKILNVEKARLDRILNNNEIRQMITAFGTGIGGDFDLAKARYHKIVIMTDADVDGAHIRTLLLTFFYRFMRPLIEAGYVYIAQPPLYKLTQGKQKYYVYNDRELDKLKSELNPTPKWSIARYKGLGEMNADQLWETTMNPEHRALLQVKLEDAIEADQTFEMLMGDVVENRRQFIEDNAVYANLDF
Sequence of DNA gyrase (Staphylococcus aureus, UniProt P0A0K8+P20831) (P20831 whole entry): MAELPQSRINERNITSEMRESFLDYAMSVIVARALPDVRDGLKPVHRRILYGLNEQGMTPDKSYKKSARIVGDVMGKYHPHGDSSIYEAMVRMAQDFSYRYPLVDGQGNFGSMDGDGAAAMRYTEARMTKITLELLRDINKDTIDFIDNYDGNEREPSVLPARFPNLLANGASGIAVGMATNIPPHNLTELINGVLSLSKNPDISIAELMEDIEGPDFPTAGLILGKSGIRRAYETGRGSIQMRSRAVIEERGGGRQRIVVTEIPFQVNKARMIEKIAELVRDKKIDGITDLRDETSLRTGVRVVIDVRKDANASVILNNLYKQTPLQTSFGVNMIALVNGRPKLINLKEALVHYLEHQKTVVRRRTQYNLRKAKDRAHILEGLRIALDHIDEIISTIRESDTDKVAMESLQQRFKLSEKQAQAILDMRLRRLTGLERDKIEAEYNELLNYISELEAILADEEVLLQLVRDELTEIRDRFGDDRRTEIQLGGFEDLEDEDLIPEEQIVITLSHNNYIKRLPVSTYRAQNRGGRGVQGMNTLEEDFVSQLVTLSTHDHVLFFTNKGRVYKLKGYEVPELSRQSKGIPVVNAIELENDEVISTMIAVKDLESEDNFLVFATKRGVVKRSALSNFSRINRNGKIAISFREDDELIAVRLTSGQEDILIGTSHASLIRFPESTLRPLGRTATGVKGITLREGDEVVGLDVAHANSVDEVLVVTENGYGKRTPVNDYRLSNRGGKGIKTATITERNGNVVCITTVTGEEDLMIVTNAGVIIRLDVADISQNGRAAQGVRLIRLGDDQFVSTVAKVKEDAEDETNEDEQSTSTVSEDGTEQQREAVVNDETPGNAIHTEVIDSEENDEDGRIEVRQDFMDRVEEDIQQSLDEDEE
Sequence of DNA gyrase (Staphylococcus aureus) (P0A0K8 2-644 limits assumed): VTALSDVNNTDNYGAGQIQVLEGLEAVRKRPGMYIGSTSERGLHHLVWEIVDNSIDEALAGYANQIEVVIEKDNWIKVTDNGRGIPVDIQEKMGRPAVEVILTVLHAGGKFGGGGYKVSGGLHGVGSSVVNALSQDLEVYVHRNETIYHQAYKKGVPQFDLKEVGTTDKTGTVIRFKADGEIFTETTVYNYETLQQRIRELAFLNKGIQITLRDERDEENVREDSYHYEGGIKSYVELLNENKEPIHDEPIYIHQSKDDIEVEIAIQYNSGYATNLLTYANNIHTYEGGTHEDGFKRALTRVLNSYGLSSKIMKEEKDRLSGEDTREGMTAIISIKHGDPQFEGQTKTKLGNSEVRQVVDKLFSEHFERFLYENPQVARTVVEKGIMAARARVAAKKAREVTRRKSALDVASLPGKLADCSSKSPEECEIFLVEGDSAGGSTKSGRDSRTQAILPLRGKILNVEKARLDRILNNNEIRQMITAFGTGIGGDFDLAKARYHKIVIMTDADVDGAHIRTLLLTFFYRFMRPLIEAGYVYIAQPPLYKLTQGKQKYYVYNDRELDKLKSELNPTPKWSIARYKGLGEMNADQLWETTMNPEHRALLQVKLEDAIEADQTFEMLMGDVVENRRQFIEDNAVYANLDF
Sequence of DNA gyrase (Staphylococcus aureus) (P20831 whole entry partner): as the sequence (P20831 whole entry) above
Sequence of Topoisomerase IV (P0C1U9 whole entry): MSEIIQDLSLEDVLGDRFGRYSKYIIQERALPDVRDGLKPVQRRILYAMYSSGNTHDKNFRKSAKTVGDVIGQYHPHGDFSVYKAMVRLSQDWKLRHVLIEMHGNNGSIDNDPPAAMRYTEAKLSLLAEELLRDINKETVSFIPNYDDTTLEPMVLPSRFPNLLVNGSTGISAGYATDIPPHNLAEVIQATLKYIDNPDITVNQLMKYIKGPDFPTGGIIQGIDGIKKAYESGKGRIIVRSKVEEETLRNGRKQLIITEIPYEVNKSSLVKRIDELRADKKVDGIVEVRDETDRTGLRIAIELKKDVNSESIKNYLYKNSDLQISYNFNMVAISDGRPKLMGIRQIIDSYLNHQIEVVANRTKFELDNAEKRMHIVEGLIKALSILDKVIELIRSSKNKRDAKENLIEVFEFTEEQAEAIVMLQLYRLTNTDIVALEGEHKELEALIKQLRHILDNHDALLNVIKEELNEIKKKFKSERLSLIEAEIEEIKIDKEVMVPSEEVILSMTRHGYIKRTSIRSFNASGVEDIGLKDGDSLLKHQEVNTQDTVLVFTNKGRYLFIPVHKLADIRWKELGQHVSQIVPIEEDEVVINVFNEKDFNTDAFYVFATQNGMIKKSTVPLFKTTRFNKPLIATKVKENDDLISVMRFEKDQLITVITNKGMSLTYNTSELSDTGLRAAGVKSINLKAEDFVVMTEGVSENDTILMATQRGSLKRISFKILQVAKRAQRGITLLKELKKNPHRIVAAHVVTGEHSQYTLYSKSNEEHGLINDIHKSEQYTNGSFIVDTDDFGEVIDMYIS
Sequence of Topoisomerase IV (P0C1S7 whole entry): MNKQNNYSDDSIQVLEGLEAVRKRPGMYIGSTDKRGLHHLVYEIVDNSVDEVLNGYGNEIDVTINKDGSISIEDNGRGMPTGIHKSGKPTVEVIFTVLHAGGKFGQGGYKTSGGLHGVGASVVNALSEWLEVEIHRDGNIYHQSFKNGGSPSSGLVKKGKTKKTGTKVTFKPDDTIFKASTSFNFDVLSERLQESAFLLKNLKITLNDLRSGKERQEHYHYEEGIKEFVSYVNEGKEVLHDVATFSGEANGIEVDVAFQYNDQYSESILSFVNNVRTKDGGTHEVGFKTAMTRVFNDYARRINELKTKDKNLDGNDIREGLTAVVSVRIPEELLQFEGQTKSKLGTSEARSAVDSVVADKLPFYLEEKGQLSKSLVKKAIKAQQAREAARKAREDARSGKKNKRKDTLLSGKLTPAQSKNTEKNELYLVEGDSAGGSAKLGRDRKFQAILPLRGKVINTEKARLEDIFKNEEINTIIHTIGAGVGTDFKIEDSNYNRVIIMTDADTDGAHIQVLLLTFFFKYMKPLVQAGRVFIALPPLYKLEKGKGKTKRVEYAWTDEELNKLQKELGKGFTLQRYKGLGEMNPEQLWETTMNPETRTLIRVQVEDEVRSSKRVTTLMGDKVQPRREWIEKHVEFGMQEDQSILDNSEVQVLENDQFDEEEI

As for `NNC(=O)COc1ccc(NC(=O)c2cc(Br)c(Br)[nH]2)c(OCc2ccccc2)c1`, in assay [1], the Activity was found to be 100%.
One may read the IC50 as the point on the concentration scale where inhibition reaches its midpoint. In general, inhibition refers to the relative decrease from the control value, in per cent. Regarding `Cc1nc(-c2cc(NC(=O)CC(=O)NN)ccc2NC(=O)c2cc(Br)c(Br)[nH]2)no1`, the IC50 at DNA gyrase [2] turned out to be 140 nM. The Activity turned out to be 80% in [3], 88% in the assay on Escherichia coli [4] and 98% in [5]. Besides, in the assay with Escherichia coli [6] (ATCC 25922, 24 h), the inhibition at 50 µM was found to be 16%. The inhibition entry with Enterococcus faecalis, with Staphylococcus aureus and with Pseudomonas aeruginosa was “inactive” each time.
`Cc1nc(-c2cc(NC(=O)Cc3n[nH]c(=O)o3)ccc2NC(=O)c2cc(Br)c(Br)[nH]2)no1`: the IC50 came out at 45 nM on DNA gyrase [2] and 11000 nM against DNA gyrase [7]. Also, the results for the Activity (in the assay with Escherichia coli [4]; in assay [5]) were 91% and 60%, respectively. Also, the inhibition entry in the assay on Escherichia coli [6], in the assay with Enterococcus faecalis, in the assay with Staphylococcus aureus and in the assay on Pseudomonas aeruginosa was “inactive” each time.
As for `COC(=O)CC(=O)Nc1ccc(NC(=O)c2cc(Br)c(Br)[nH]2)c(-c2noc(C)n2)c1`, the results for the IC50 at DNA gyrase [2] and against DNA gyrase [7] were 86 nM and 63000 nM, respectively. Besides, the Activity in the assay with Escherichia coli [4] was 72%; in [5], 100%. Moreover, the inhibition entry in the assay with Escherichia coli [6], in the assay with Enterococcus faecalis, in the assay on Staphylococcus aureus and in the assay with Pseudomonas aeruginosa was “inactive” each time.
`O=C(Nc1ccc(OCc2n[nH]c(=O)o2)cc1)c1cc(Br)c(Br)[nH]1` showed an IC50 on DNA gyrase [2] of 8600 nM. Further, the inhibition result in the assay with Escherichia coli [6], with Enterococcus faecalis, in the assay on Staphylococcus aureus and in the assay with Pseudomonas aeruginosa was “inactive” throughout.
In the case of `NNC(=O)COc1ccc(NC(=O)c2cc(Br)c(Br)[nH]2)cc1`, in assay [1], the Activity came to 100%.
`O=C(Nc1ccc(OCc2n[nH]c(=O)o2)cc1OCc1ccccc1)c1cc(Br)c(Br)[nH]1`: in [1], the Activity was determined as 85%. Moreover, the inhibition result with Escherichia coli [6], in the assay on Enterococcus faecalis, in the assay on Staphylococcus aureus and with Pseudomonas aeruginosa was “inactive” in each case.
Turning to `O=C(O)COc1ccc(NC(=O)c2cc(Br)c(Br)[nH]2)c(OCc2ccccc2)c1`, the concentration for half-maximal inhibition (IC50) against DNA gyrase [2] amounted to 860 nM. The Activity in [3] was determined as 87%; in the assay with Escherichia coli [4] it was 84%; in assay [5], 92%. The inhibition result in the assay on Escherichia coli [6], in the assay on Staphylococcus aureus and with Pseudomonas aeruginosa was “inactive” throughout. The inhibition at 50 µM in the assay on Enterococcus faecalis (ATCC 29212, 24 h) worked out at 25%.
With `COC(=O)COc1ccc(NC(=O)c2cc(Br)c(Br)[nH]2)c(OCc2ccccc2)c1`, in assay [1], the Activity was found to be 100%.
For the compound `Cc1nc(-c2cc(NC(=O)CC(=O)O)ccc2NC(=O)c2cc(Br)c(Br)[nH]2)no1`, the IC50 at DNA gyrase [2] is 20 nM; against DNA gyrase [7], 1400 nM; in assay [8] it was 11000 nM; at Topoisomerase IV, 14000 nM. In addition, the inhibition result in the assay with Escherichia coli [6], in the assay with Enterococcus faecalis, in the assay on Staphylococcus aureus and with Pseudomonas aeruginosa was “inactive” in each case.
